Article PMC3536955 (Osteoporosis International, 2012)

Legend:
Type in all cases: in vivo, postmenopausal Japanese women
[1] = tested on: 1,25-Dihydroxy vitamin D (1,25(OH)2D); experiment: Serum 1,25; conditions: n = 10
Procedure, shortened: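 Serum 1,25(OH)2D was measured by radio receptor assay (inter-assay CV 11.3–13.2 %), with each participant's samples in a single batch. Women aged 60–79 y received one s.c. injection or placebo at 0800 h after baseline blood, in a double-blind randomised design. Sampling ran from 15–720 min and on mornings of days 2, 4, 6, 8, 11, 13 and 15. Median baseline and follow-up distribution were tabulated.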

[2] = Pharmacokinetics: plasma teriparatide acetate concentration
Procedure, shortened: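 Plasma was sampled before and at 15, 30, 45, 60, 90, 120, 180, 240, 360 and 720 min after one s.c. injection at 0800 h in postmenopausal women. Drug was assayed with a rat PTH IRMA kit (range 10 to 1,000 pg/mL). Cmax, AUClast, AUCinf, Tmax and T1/2 were derived for active-dose recipients only. Concentrations are given as mean ± SD.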

osteocalcin = experiment: Bone formation marker serum osteocalcin; conditions: n = 10
Procedure, shortened: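 Women aged 60–79 y were randomised double-blind to placebo or one s.c. injection at 0800 h, given after baseline blood. Serum was sampled 15–720 min post-dose, then each morning on days 2, 4, 6, 8, 11, 13 and 15. Osteocalcin was measured by BGP-IRMA (inter-assay CV 4.7–7.6 %), in a single batch per participant. Values were summarised as baseline median and follow-up distribution.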

[3] = Safety: adverse events after injection
Procedure, shortened: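 Adverse events were recorded after a single s.c. injection of drug or identical-looking placebo in a randomised, double-blind study of postmenopausal women aged 60–79 y, with 10 per group. Events and abnormal laboratory changes were coded by MedDRA/J version 9.0 by system organ class and preferred term, and classified as adverse drug reactions where applicable. Follow-up lasted until day 15.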

[4] = 4 to 15 days, 28.2 μg single s.c.
[5] = 4 to 15 days, 56.5 μg single s.c.

With `CC[C@H](C)[C@H](NC(=O)[C@H](CCC(=O)O)NC(=O)[C@H](CO)NC(=O)[C@@H](NC(=O)[C@@H](N)CO)C(C)C)C(=O)N[C@@H](CCC(N)=O)C(=O)N[C@@H](CC(C)C)C(=O)N[C@@H](CCSC)C(=O)N[C@@H](Cc1cnc[nH]1)C(=O)N[C@@H](CC(N)=O)C(=O)N[C@@H](CC(C)C)C(=O)NCC(=O)N[C@@H](CCCCN)C(=O)N[C@@H](Cc1cnc[nH]1)C(=O)N[C@@H](CC(C)C)C(=O)N[C@@H](CC(N)=O)C(=O)N[C@@H](CO)C(=O)N[C@@H](CCSC)C(=O)N[C@@H](CCC(=O)O)C(=O)N[C@@H](CCCN=C(N)N)C(=O)N[C@H](C(=O)N[C@@H](CCC(=O)O)C(=O)N[C@@H](Cc1c[nH]c2ccccc12)C(=O)N[C@@H](CC(C)C)C(=O)N[C@@H](CCCN=C(N)N)C(=O)N[C@@H](CCCCN)C(=O)N[C@@H](CCCCN)C(=O)N[C@@H](CC(C)C)C(=O)N[C@@H](CCC(N)=O)C(=O)N[C@@H](CC(=O)O)C(=O)N[C@H](C(=O)N[C@@H](Cc1cnc[nH]1)C(=O)N[C@@H](CC(N)=O)C(=O)N[C@@H](Cc1ccccc1)C(=O)O)C(C)C)C(C)C` [teriparatide] as the compound, how does the “1,25(OH)2D, Min” value ([1]; 2 to 24 h, 28.2 μg single s.c.) read?
Its value is 37.0 pg/mL.

And the “1,25(OH)2D, Max” value ([1]; 2 to 24 h, 56.5 μg single s.c.)?
The value was 136.0 pg/mL.

What about the “1,25(OH)2D, Median” value ([1]; 2 to 24 h, 56.5 μg single s.c.) of the same compound?
Its value is 70.5 pg/mL.

What about the “1,25(OH)2D, Min” value ([1]; 2 to 24 h, 56.5 μg single s.c.) of the same compound?
The value was 33.0 pg/mL.

What about the “1,25(OH)2D, Max” value [1, 4] of the same compound?
The value was 99.0 pg/mL.

What about the “1,25(OH)2D, Median” value [1, 4] of the same compound?
Its value is 56.0 pg/mL.

And the “1,25(OH)2D, Min” value [1, 4]?
Its value is 21.0 pg/mL.

And the “1,25(OH)2D, Max” value [1, 5]?
The value was 94.0 pg/mL.

What about the “1,25(OH)2D, Median” value [1, 5] of the same compound?
The value was 54.0 pg/mL.

What about the “1,25(OH)2D, Min” value [1, 5] of the same compound?
Its value is 18.0 pg/mL.

And the Tmax ([2]; female, human, sc)?
Its Tmax is 1 h.

What about the AUC(0-inf) ([2]; female, human, sc, 28.2 ug) of the same compound?
The AUC(0-inf) was 0.468 ng·h/mL.

And the AUC(0-inf) ([2]; female, human, sc, 56.5 ug)?
The AUC(0-inf) was 0.879 ng·h/mL.

What about the AUC(0-t) ([2]; female, human, sc, 56.5 ug) of the same compound?
The AUC(0-t) was 0.832 ng·h/mL.

And the “time after injection at which teriparatide concentration disappeared” value ([2]; single s.c. injection 28.2 or 56.5 μg)?
The value was 6 h.

And the “Serum osteocalcin, Max” value (osteocalcin; 2 to 24 h, 28.2 μg single s.c.)?
The value was 12.7 ng/mL.

What about the “Serum osteocalcin, Median” value (osteocalcin; 2 to 24 h, 28.2 μg single s.c.) of the same compound?
The value was 7.6 ng/mL.

What about the “Serum osteocalcin, Min” value (osteocalcin; 2 to 24 h, 28.2 μg single s.c.) of the same compound?
The value was 4.6 ng/mL.

And the “Serum osteocalcin, Max” value (osteocalcin; 2 to 24 h, 56.5 μg single s.c.)?
The value was 16.7 ng/mL.

And the “Serum osteocalcin, Median” value (osteocalcin; 2 to 24 h, 56.5 μg single s.c.)?
The value was 7.4 ng/mL.

And the “Serum osteocalcin, Min” value (osteocalcin; 2 to 24 h, 56.5 μg single s.c.)?
The value was 3.2 ng/mL.

What about the “Serum osteocalcin, Max” value (osteocalcin; [4]) of the same compound?
Its value is 12.2 ng/mL.

What about the “Serum osteocalcin, Median” value (osteocalcin; [4]) of the same compound?
Its value is 8.1 ng/mL.

What about the “Serum osteocalcin, Min” value (osteocalcin; [4]) of the same compound?
Its value is 4.6 ng/mL.

And the “Serum osteocalcin, Max” value (osteocalcin; [5])?
Its value is 17.9 ng/mL.

What about the “Serum osteocalcin, Median” value (osteocalcin; [5]) of the same compound?
Its value is 7.9 ng/mL.

What about the “Serum osteocalcin, Min” value (osteocalcin; [5]) of the same compound?
Its value is 4.3 ng/mL.

And the Any adverse event ([3]; 28.2 μg single s.c., n = 10)?
The Any adverse event was 10 (100) n (%).

What about the Decreased appetite ([3]; 28.2 μg single s.c., n = 10) of the same compound?
The Decreased appetite was 1 (10) n (%).

And the Decreased blood pressure ([3]; 28.2 μg single s.c., n = 10)?
Its Decreased blood pressure is 1 (10) n (%).

What about the Erythema ([3]; 28.2 μg single s.c., n = 10) of the same compound?
Its Erythema is 1 (10) n (%).

And the Muscle spasms ([3]; 28.2 μg single s.c., n = 10)?
Its Muscle spasms is 1 (10) n (%).

What about the Palpitations ([3]; 28.2 μg single s.c., n = 10) of the same compound?
Its Palpitations is 1 (10) n (%).

What about the Positional vertigo ([3]; 28.2 μg single s.c., n = 10) of the same compound?
The Positional vertigo was 1 (10) n (%).

What about the Rhinorrhea ([3]; 28.2 μg single s.c., n = 10) of the same compound?
The Rhinorrhea was 1 (10) n (%).

What about the Somnolence ([3]; 28.2 μg single s.c., n = 10) of the same compound?
The Somnolence was 1 (10) n (%).

And the Vomiting ([3]; 28.2 μg single s.c., n = 10)?
The Vomiting was 1 (10) n (%).

What about the Any adverse event ([3]; 56.5 μg single s.c., n = 10) of the same compound?
Its Any adverse event is 10 (100) n (%).

What about the Conjunctival hyperemia ([3]; 56.5 μg single s.c., n = 10) of the same compound?
Its Conjunctival hyperemia is 1 (10) n (%).

What about the Decreased appetite ([3]; 56.5 μg single s.c., n = 10) of the same compound?
The Decreased appetite was 1 (10) n (%).

And the Eye pain ([3]; 56.5 μg single s.c., n = 10)?
The Eye pain was 1 (10) n (%).

And the Headache ([3]; 56.5 μg single s.c., n = 10)?
The Headache was 3 (30) n (%).

And the Hot flashes ([3]; 56.5 μg single s.c., n = 10)?
The Hot flashes was 1 (10) n (%).

And the Nasopharyngitis ([3]; 56.5 μg single s.c., n = 10)?
Its Nasopharyngitis is 1 (10) n (%).

And the Nausea ([3]; 56.5 μg single s.c., n = 10)?
Its Nausea is 1 (10) n (%).

What about the Pharynx discomfort ([3]; 56.5 μg single s.c., n = 10) of the same compound?
The Pharynx discomfort was 1 (10) n (%).

And the Rhinorrhea ([3]; 56.5 μg single s.c., n = 10)?
Its Rhinorrhea is 1 (10) n (%).

And the Somnolence ([3]; 56.5 μg single s.c., n = 10)?
The Somnolence was 5 (50) n (%).

What about the Vomiting ([3]; 56.5 μg single s.c., n = 10) of the same compound?
The Vomiting was 1 (10) n (%).

And the “severity and outcome of ADRs” value ([3]; 28.2 and 56.5 μg groups, most ADRs)?
The value was “mild and resolved without intervention”.

What about the “changes in laboratory values before or after administration” value ([3]; throughout the study duration) of the same compound?
Its value is “no significant changes”.
